Data: ChEMBL document CHEMBL4368914, “Tricyclic Indazoles-A Novel Class of Selective Estrogen Receptor Degrader Antagonists” (J Med Chem, 2019)

system: not listed separately; experiment: Fraction unbound in Alderley Park Han Wistar rat plasma by equilibrium dialysis; type: ADME, cell-free; conditions: not given
In short: (§1)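 Equilibrium dialysis from DMSO stock in 10% plasma, either Alderley Park Han Wistar rat plasma or human plasma.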

Row | fraction unbound | Structure (SMILES)
1 | 0.0023 | C[C@@H]1Cc2c(ccc3[nH]ncc23)[C@@](C)(c2c(F)cc(/C=C/C(=O)O)cc2F)N1CC(C)(C)F
2 | 0.037 | CC(C)CN1CCc2cc(O)ccc2[C@H]1c1ccc(/C=C/C(=O)O)cc1

biological target: T1, Estrogen receptor (Homo sapiens, UniProt P03372); experiment: Binding affinity to recombinant human GST-tagged ERalpha LBD expressed in baculovirus-infected insect cells by lantha screen assay; conditions: not given
T1 sequence (P03372 whole entry): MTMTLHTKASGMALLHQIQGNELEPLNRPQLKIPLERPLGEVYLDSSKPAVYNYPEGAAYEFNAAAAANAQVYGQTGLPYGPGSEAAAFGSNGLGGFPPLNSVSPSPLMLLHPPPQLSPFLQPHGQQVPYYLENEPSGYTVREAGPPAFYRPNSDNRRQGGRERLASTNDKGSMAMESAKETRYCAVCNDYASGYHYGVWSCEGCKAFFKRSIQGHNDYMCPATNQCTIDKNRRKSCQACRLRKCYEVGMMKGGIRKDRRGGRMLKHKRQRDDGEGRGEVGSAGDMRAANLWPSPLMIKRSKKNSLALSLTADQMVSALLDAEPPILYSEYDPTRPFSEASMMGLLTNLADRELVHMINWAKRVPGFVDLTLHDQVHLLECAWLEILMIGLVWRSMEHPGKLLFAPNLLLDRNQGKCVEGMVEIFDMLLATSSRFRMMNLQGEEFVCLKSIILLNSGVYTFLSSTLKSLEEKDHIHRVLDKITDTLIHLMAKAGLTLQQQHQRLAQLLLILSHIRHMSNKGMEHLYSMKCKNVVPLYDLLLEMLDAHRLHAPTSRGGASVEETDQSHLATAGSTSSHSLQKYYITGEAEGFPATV

Row | IC50 [nM] | Structure (SMILES)
3 | 0.398 | C[C@@H]1Cc2c(ccc3[nH]ncc23)[C@@](C)(c2c(F)cc(/C=C/C(=O)O)cc2F)N1CC(C)(C)F

system: not listed separately; experiment: Lipophilicity, log D of the compound at pH 7.4 by shake flask method; type: physicochemical; conditions: buffer
In short: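 Shake-flask measurement of logD at pH 7.4.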

Row | logD | Structure (SMILES)
4 | 2.9 | C[C@@H]1Cc2c(ccc3[nH]ncc23)[C@@](C)(c2c(F)cc(/C=C/C(=O)O)cc2F)N1CC(C)(C)F

system: not listed separately; experiment: Glutathione reactivity in human liver microsomes assessed as GSH trapping ratio of compound to clozapine; type: ADME, Microsome; conditions: not given
In short: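 Glutathione trapping in human liver microsomes, expressed as a ratio to clozapine.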

Row | Ratio | Structure (SMILES)
5 | < 0.04 | C[C@@H]1Cc2c(ccc3[nH]ncc23)[C@@](C)(c2c(F)cc(/C=C/C(=O)O)cc2F)N1CC(C)(C)F

system: not listed separately; experiment: Intrinsic clearance in rat hepatocytes assessed per million cells; type: ADME, cell-based, Hepatocyte; conditions: read-out: CLH
In short: (§2)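 Rate of metabolism (µl/min/10⁶ cells) measured from DMSO stock in isolated hepatocytes diluted to 1x10⁶ cells/mL.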

Row | hepatocyte CLint [µL/min/1e6 cells] | Structure (SMILES)
6 | 12 | C[C@@H]1Cc2c(ccc3[nH]ncc23)[C@@](C)(c2c(F)cc(/C=C/C(=O)O)cc2F)N1CC(C)(C)F

biological target: T1, Estrogen receptor; experiment: Induction of ERalpha degradation in human MCF7 cells after 18 to 24 hrs by in multiplexed cell assay; type: cell-based; conditions: not given
In short: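 MCF-7 cells were kept at 37 °C, 5% CO₂ in phenol red-free RPMI1640 with 5% charcoal-stripped FCS and 2 mmol/L glutamine. Compounds came from 10 mmol/L DMSO stocks.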

Row | IC50 [nM] | Structure (SMILES)
7 | 0.631 | C[C@@H]1Cc2c(ccc3[nH]ncc23)[C@@](C)(c2c(F)cc(/C=C/C(=O)O)cc2F)N1CC(C)(C)F

system: not listed separately; experiment: Intrinsic clearance in human hepatocytes assessed per million cells; type: ADME, cell-based, Hepatocyte; conditions: read-out: CLH; in short: as §2

Row | hepatocyte CLint [µL/min/1e6 cells] | Structure (SMILES)
8 | 10 | C[C@@H]1Cc2c(ccc3[nH]ncc23)[C@@](C)(c2c(F)cc(/C=C/C(=O)O)cc2F)N1CC(C)(C)F

system: not listed separately; experiment: Fraction unbound in 10% human plasma by equilibrium dialysis; type: ADME, cell-free; conditions: 10% plasma; in short: as §1

Row | fraction unbound | Structure (SMILES)
9 | 0.0033 | C[C@@H]1Cc2c(ccc3[nH]ncc23)[C@@](C)(c2c(F)cc(/C=C/C(=O)O)cc2F)N1CC(C)(C)F
